Assay results as given in PMC7941214 (Journal of medicinal chemistry, 2019).
“And” between values parts separate entries of the source, which are not always exact repeats. Identical values can stand only once.

Legend:
[1] = tested on: A. baumannii NCTC 13420; assay: Broth microdilution MIC/MBC, A. baumannii; format: cell-based, Acinetobacter baumannii; settings: for MIC A. baumannii NCTC 13420: value before the parentheses, two values = two repeats; for MBC A. baumannii NCTC 13420: value in parentheses
[2] = tested on: E. coli ATCC 25922; assay: Broth microdilution MIC/MBC, E. coli; format: cell-based, Escherichia coli; settings: for MIC E. coli ATCC 25922: value before the parentheses, two values = two repeats; for MBC E. coli ATCC 25922: value in parentheses
Summary of the method: (§1)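 CLSI broth microdilution in cation-adjusted Mueller–Hinton broth. Log-phase cultures were diluted to 7.5 × 10^5 CFU/mL, then mixed 1:1 with 2-fold serial dilutions of gold complexes from DMSO or water stocks, in triplicate, and held 37 °C, 18 h, static. MIC: lowest concentration giving >90% inhibition by OD600 against medium-only and bacteria-only wells. […] E. coli ATCC 25922 quality control was checked each run with ciprofloxacin and […].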

[3] = tested on: K. pneumoniae ATCC 700603; assay: Broth microdilution MIC/MBC, K. pneumoniae; format: cell-based, Klebsiella pneumoniae; settings: for MIC K. pneumoniae ATCC 700603: value before the parentheses, two values = two repeats; for MBC K. pneumoniae ATCC 700603: value in parentheses
Summary of the method: as §1

[4] = tested on: P. aeruginosa NCTC 13437; assay: Broth microdilution MIC/MBC, P. aeruginosa; format: cell-based, Pseudomonas aeruginosa; settings: for MIC P. aeruginosa NCTC 13437: value before the parentheses, two values = two repeats; for MBC P. aeruginosa NCTC 13437: value in parentheses
Summary of the method: as §1

[5] = tested on: Gram-negative strains; assay: Broth microdilution, Gram-negative strains taken together; format: cell-based
[6] = tested on: S. aureus JE2 (USA300); assay: Broth microdilution MIC/MBC, S. aureus; format: cell-based, Staphylococcus aureus; settings: for MBC S. aureus JE2 (USA300): value in parentheses; for fold enhancement of activity over auranofin, S. aureus: vs auranofin; for MIC S. aureus JE2 (USA300): value before the parentheses, two values = two repeats
Summary of the method: as §1

[7] = tested on: E. faecium ATCC 700221; assay: Broth microdilution MIC/MBC, E. faecium; format: cell-based, Enterococcus faecium; settings: for MIC E. faecium ATCC 700221: value before the parentheses, two values = two repeats; for MBC E. faecium ATCC 700221: value in parentheses
Summary of the method: as §1

[8] = Log P determination; settings: n-octanol/water, Au by FAAS
[9] = tested on: E. cloacae NCTC 13405; assay: Broth microdilution MIC/MBC, E. cloacae; format: cell-based, Enterobacter cloacae; settings: for MIC E. cloacae NCTC 13405: value before the parentheses, two values = two repeats; for MBC E. cloacae NCTC 13405: value in parentheses
Summary of the method: as §1

| Structure (SMILES) | MIC A. baumannii NCTC 13420 [1] | MIC E. coli ATCC 25922 [2] | MIC K. pneumoniae ATCC 700603 [3] | MIC P. aeruginosa NCTC 13437 [4] | activity toward Gram-negative strains (in words) [5] | MIC S. aureus [6] | MBC S. aureus JE2 (USA300) [6] | fold enhancement of activity over auranofin, S. aureus [6] | MIC E. faecium ATCC 700221 [7] | MBC E. faecium ATCC 700221 [7] | log P [8] | MIC E. cloacae NCTC 13405 [9] | MBC A. baumannii NCTC 13420 [1] | MBC E. coli ATCC 25922 [2] | MBC K. pneumoniae ATCC 700603 [3] | MIC S. aureus JE2 (USA300) [6] | MBC E. cloacae NCTC 13405 [9] | fold enhancement of activity over auranofin, E. coli ([2]; vs auranofin) | MBC P. aeruginosa NCTC 13437 [4] |
| --- | --- | --- | --- | --- | --- | --- | --- | --- | --- | --- | --- | --- | --- | --- | --- | --- | --- | --- | --- |
| CC[P+](CC)(CC)[Au-][S]c1ccc([N+](=O)[O-])cc1 [Compound 19, (4-Nitrobenzenethiolato)(triethylphosphine) Gold(I)] | >546 µM | >546 µM | >546 µM | >546 µM | completely inactive | in the nanomolar range | 0.02 µM | up to 10 | 0.06 µM and 0.1 µM | 0.5 µM | >3.28 | >546 µM | – | – | – | – | – | – | – |
| CC(=O)NC1C([S][Au][PH](C)(C)C)OC(CO)C(O)C1O [Compound 39, (2-Acetamido-2-deoxy-1-thio-β-D-glucopyranosato)-(trimethylphosphine) Gold(I)] | 16 µM and 8 µM | – | 31 µM | >503 µM | – | – | 0.5 µM | – | – | 0.5 µM | −2.03 | 8 µM and 16 µM | 16 µM | 31 µM | 126 µM | 0.5 µM | 16 µM | – | – |
| [Cl][Au].c1ccc(P(c2ccccc2)c2ccccc2)cc1 [Compound 27, (Triphenylphosphine)gold Chloride] | – | >518 µM | >518 µM | >518 µM | – | – | 4 µM | – | 4 µM | 4 µM | >3.94 | >518 µM | 518 µM | – | – | 1 µM and 2 µM | – | – | – |
| CC[P+](CC)(CC)[Au-][S][C@@H]1OC(CO)[C@@H](O)[C@H](O)C1NC(C)=O (stereo partly drawn) [Compound 12, (2-Acetamido-2-deoxy-1-thio-β-D-glucopyranosato)-(triethylphosphine) Gold(I)] | 15 µM and 29 µM | 7 µM and 4 µM | 464 µM | 464 µM | – | – | 0.05 µM | 2–3 | 0.05 µM and 0.1 µM | 0.5 µM | −0.89 | 116 µM | 116 µM | 7 µM | 464 µM | 0.02 µM | 232 µM | 2–3 | 464 µM |
| FC(F)(F)c1ccc(P(c2ccc(C(F)(F)F)cc2)c2ccc(C(F)(F)F)cc2)cc1.[Cl][Au] [Compound 30, (Tris(4-trifluoromethylphenyl)phosphine)gold Chloride] | >366 µM | >366 µM | >366 µM | >366 µM | – | – | 11 µM | – | >366 µM | – | >3.94 | >366 µM | – | – | – | – | – | – | – |
| COc1ccc([P+]([Au-][Cl])(c2ccc(OC)cc2)c2ccc(OC)cc2)cc1 [Compound 28, (Tris(4-methoxyphenyl)phosphine)gold Chloride] | >438 µM | >438 µM | >438 µM | >438 µM | – | – | 3 µM | – | 3 µM | 3 µM | >4.09 | >438 µM | – | – | – | 2 µM | – | – | – |
| CCCC[P+](CCCC)(CCCC)[Au-][S][C@@H]1OC(COC(C)=O)[C@@H](OC(C)=O)[C@H](OC(C)=O)C1OC(C)=O (stereo partly drawn) [Compound 32, (2,3,4,6-Tetra-O-acetyl-1-thio-β-D-glucopyranosato)(tri-n-butylphosphine) Gold(I)] | 84 µM | >336 µM | >336 µM | >336 µM | completely diminished the activity | – | 3 µM | – | 3 µM and 5 µM | 3 µM | >4.32 | >336 µM | > 336 µM | – | – | 3 µM | – | – | – |
| CC[PH](CC)(CC)[Au][S]c1ccc(C(F)(F)F)cc1 [Compound 20, (4-(Trifluoromethyl)benzenethiolato)(triethylphosphine) Gold(I)] | 520 µM | >520 µM | >520 µM | >520 µM | completely inactive | – | 0.2 µM | – | 0.02 µM | 0.2 µM | >3.18 | >520 µM | > 520 µM | – | – | – | – | – | – |
| CC[PH](CC)(CC)[Au][S]c1ccccc1 [Compound 15, (Benzenethiolato)(triethylphosphine) Gold(I)] | – | 151 µM | >603 µM | 302 µM | – | – | 0.6 µM | – | 0.6 µM | 1 µM | 2.20 | 75 µM | > 603 µM | 151 µM | – | 0.02 µM | 603 µM | – | 302 µM |
| C[PH](C)(C)[Au][S]C1OC(CO)C(O)C(O)C1O [Compound 37, (1-Thio-β-D-glucopyranosato)(trimethylphosphine) Gold(I)] | – | 9 µM | 34 µM | >547 µM | – | – | 1 µM | – | 0.3 µM and 0.5 µM | 0.5 µM | −1.63 | – | 17 µM | 9 µM | 34 µM | 0.3 µM and 0.5 µM | 17 µM | – | – |
| C[PH](C)(C)[Au][S]C1OC(CO)C(O)C(O)C1O [Compound 38, (1-Thioβ-D-galatopyranosato)(trimethylphosphine) Gold(I)] | 17 µM and 9 µM | 9 µM | 34 µM | >547 µM | – | – | 0.3 µM | – | 0.3 µM and 0.5 µM | 0.5 µM | −1.88 | 4.5 µM and 4 µM | 17 µM | 9 µM | 34 µM | 0.3 µM | 4.5 µM and 4 µM | – | – |
| CC(=O)OCC1O[C@@H]([S][Au-][P+](c2ccccc2)(c2ccccc2)c2ccccc2)C(OC(C)=O)[C@@H](OC(C)=O)[C@@H]1OC(C)=O (stereo partly drawn) [Compound 33, (2,3,4,6-Tetra-O-acetyl-1-thio-β-D-glucopyranosato)-(triphenylphosphine) Gold(I)] | >311 µM | >311 µM | >311 µM | >311 µM | – | – | 2 µM | – | 5 µM | 5 µM | >3.87 | >311 µM | – | – | – | 1 µM and 2 µM | – | – | – |
| CC[P+](CC)(CC)[Au-][S]CC(=O)OC [Compound 22, (Methyl Mercaptoacetatato)(triethylphosphine) Gold(I)] | 19 µM | 76 µM | 76 µM | 305 µM | – | in the nanomolar range | 0.02 µM | – | – | 0.6 µM | 1.75 | 38 µM | 76 µM | 76 µM | 76 µM | – | 152 µM | – | 305 µM |
| CC[PH](CC)(CC)[Au][S]C1OC(CO)C(O)C(O)C1O [Compound 11, (1-Thio-D-mannopyranosato)(triethylphosphine) Gold(I)] | 31 µM | 16 µM | 502 µM | 502 µM | – | – | 0.1 µM | – | 0.1 µM and 0.06 µM | 0.5 µM | −0.59 | 125 µM | 63 µM | 16 µM | 502 µM | – | 251 µM | – | 502 µM |
